The values below come from ChEMBL document CHEMBL1154137, “Monodictyochromes A and B, dimeric xanthone derivatives from the marine algicolous fungus Monodictys putredinis” (J Nat Prod, 2008).

Active and inactive are the calls of the source. The calls are words filed in the database; no cut-off is given here. Where only a bound is given, the exact number is not on record here.

Data set [1] in a line: Inhibition of CYP1A in beta-naphthoflavone-stimulated rat […] cells assessed as dealkylation of 3-cyano-7-ethoxycoumarin to 3-cyano-7-hydroxyciumarin. Format: ADME, cell-based. The conditions noted are these: for IC50: Rattus norvegicus; for Activity: rat. In a few lines:
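Rat hepatoma H4IIE cells induced with β-naphthoflavone, then homogenised. CYP1A activity measured as dealkylation of 3-cyano-7-ethoxycoumarin to fluorescent 3-cyano-7-hydroxycoumarin, over a dose range. α-Naphthoflavone serves as positive control. IC50 is given as mean ± SD, n = 3.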

In the next data set the test system is Priestia megaterium. Kind of data set: Antibacterial activity against Bacillus megaterium at 1 mg/ml by agar diffusion assay. Format: functional, organism-based. In outline:
(§1)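 Agar diffusion assay with test solution at 1 mg/mL. Organisms: bacteria Bacillus megaterium and Escherichia coli; fungi Microbotryum violaceum, Eurotium rubrum and Mycotypha microspora; green microalga Chlorella fusca.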

Data set [2] addresses T1, Quinone oxidoreductase (Mus musculus) (UniProt P47199).
T1 sequence (whole entry): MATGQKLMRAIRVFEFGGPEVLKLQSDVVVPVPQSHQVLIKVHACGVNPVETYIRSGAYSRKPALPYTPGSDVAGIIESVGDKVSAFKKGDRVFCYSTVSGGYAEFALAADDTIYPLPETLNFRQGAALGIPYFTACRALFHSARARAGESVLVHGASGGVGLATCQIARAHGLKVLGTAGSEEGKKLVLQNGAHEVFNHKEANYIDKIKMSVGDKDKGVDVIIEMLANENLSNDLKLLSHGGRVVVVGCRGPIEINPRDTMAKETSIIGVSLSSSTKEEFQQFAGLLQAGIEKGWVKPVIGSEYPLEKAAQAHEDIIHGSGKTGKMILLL
Kind of data set: Ratio of compound to sulforaphane level required to double NADPH-quinone reductase activity in mouse Hepa-1c1c7 cells. In kind it is cell-based.

Data set [3] can be described thus: Antioxidant activity assessed as superoxide anion radical scavenging activity up to 50 uM. Format: functional. In outline: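 Superoxide anion radicals generated by xanthine oxidase oxidising hypoxanthine to uric acid. Scavenging tested at concentrations up to 50 µM.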
A further data set has as its system Aspergillus ruber. Kind of data set: Antifungal activity against Eurotium rubrum at 1 mg/ml by agar diffusion assay. Format: functional, organism-based. In a few lines:
as §1
A general note: Agar diffusion results depend on both activity and mobility in agar.

The target of data set [4] is Prostaglandin G/H synthase 1 (Homo sapiens) (UniProt P23219). Kind of data set: Inhibition of COX1 at 100 uM. In a few lines:
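COX-1 enzymatic activity used as a marker of tumour promotion. Compounds tested at 100 µM.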

The test system of the next data set is Mycotypha microspora. The data set can be described thus: Antifungal activity against Mycotypha microspora at 1 mg/ml by agar diffusion assay. In kind it is functional, organism-based. In a few lines: as §1
Another data set concerns the target T2, Aromatase (Homo sapiens, UniProt P11511).
T2 sequence (P11511 whole entry): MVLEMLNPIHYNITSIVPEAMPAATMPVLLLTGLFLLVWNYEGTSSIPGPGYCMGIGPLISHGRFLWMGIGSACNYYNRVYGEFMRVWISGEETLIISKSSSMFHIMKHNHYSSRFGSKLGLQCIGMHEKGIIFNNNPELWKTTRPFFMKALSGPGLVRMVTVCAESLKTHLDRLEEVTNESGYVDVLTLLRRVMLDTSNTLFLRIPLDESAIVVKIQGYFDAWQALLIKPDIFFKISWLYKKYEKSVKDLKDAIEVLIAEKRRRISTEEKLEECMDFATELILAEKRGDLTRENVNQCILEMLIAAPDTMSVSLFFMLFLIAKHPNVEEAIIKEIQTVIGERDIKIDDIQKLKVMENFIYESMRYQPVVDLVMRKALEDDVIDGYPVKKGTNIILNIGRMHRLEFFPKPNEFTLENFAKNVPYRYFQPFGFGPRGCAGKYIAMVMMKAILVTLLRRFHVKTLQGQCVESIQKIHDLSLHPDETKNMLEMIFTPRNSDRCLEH
The data set can be described thus: Inhibition of human recombinant aromatase. The conditions noted are these: for Activity: human. In outline: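 Human recombinant CYP19 (aromatase) with O-benzylfluorescein benzyl ester (DBF) as substrate.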

Data set [5] deals with Radical scavenging activity. Kind of data set: Antioxidant activity assessed as DPPH radical scavenging activity up to 250 uM. Format: functional. (In general: Loss of DPPH colour is used to gauge radical scavenging.)
A short description of data set [6]: Cytotoxicity against mouse Hepa-1c1c7 cells by MTT assay. Format: cell-based. In general terms: Tetrazolium assays rely on reduction of a dye to a coloured formazan, in cell work by metabolically active cells.
The subject of another data set is [Chlorella] fusca. Kind of data set: Antialgal activity against Chlorella fusca at 1 mg/ml by agar diffusion assay. The conditions noted are these: Scenedesmus fuscus. Format: functional, organism-based. In outline:
as §1

A further data set relates to Escherichia coli. Kind of data set: Antibacterial activity against Escherichia coli at 1 mg/ml by agar diffusion assay. In kind it is functional, organism-based. In outline: as §1
In another data set the test system is Microbotryum violaceum. The data set can be described thus: Antifungal activity against Microbotryum violaceum at 1 mg/ml by agar diffusion assay. Format: functional, organism-based. In outline:
as §1

Data set [7] is described as follows: Antioxidant activity assessed as AAPH radical scavenging activity at 1 uM. In kind it is functional. In outline: (§2)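 Oxygen radical absorbance capacity (ORAC) assay. AAPH generates peroxyl radicals, and trolox, the water-soluble vitamin E analogue, serves as reference. Compounds tested at 1 µM.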
Data set [8] is described as follows: Antioxidant activity assessed as AAPH radical scavenging activity. In kind it is functional. In a few lines:
as §2

Sequence of Prostaglandin G/H synthase 1 (Homo sapiens) (P23219 whole entry): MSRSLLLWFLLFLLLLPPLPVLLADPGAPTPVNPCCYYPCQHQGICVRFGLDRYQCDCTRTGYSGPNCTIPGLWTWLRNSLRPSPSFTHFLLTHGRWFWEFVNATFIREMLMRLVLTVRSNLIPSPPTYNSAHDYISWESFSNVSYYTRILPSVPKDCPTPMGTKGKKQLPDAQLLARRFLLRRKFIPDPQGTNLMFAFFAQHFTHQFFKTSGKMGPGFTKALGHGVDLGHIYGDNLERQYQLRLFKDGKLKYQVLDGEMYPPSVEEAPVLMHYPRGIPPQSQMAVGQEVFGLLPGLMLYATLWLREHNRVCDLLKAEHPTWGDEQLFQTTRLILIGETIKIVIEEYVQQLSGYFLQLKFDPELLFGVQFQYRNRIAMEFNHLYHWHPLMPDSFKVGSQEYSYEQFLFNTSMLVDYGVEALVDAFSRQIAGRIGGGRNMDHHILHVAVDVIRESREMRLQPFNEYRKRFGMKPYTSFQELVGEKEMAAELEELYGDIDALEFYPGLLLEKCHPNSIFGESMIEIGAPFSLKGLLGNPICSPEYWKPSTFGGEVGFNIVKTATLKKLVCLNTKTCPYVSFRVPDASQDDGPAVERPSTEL

As a reminder, the IC50 is the concentration needed to halve the response being measured. The inhibition is the percentage by which the read-out fell short of the control. For the molecule `Cc1cc(O)c2c(c1-c1ccc3c(c1O)C(=O)C[C@](C)([C@@H]1OC(=O)C[C@@H]1C)O3)O[C@](C)([C@@H]1OC(=O)C[C@H]1O)CC2=O` [MONODICTYOCHROMONE A], the IC50 is 5.3 µM in [1], 24.4 µM on Aromatase and more than 50 µM in [6]. The Activity entry (in data set [1]; at Aromatase) was “Dose-dependent effect” in each case. Also, the result (in the data set on Priestia megaterium; in data set [3]; in the data set on Aspergillus ruber; in the data set on Mycotypha microspora; in data set [5]; in data set [Chlorella] fusca) was inactive. The outcome in the data set on Escherichia coli and in the data set with Microbotryum violaceum was inactive. Moreover, the Ratio in data set [2] is 100. The same molecule displayed an inhibition in [4] of less than 50%. The result in data set [7] was Active.

In the case of `Cc1cc2c(c(O)c1-c1ccc3c(c1O)C(=O)C[C@](C)([C@@H]1OC(=O)C[C@@H]1C)O3)C(=O)C[C@@](C)([C@@H]1OC(=O)C[C@H]1O)O2` [MONODICTYOCHROMONE B], the IC50 is 7.5 µM in [1], 16.5 µM at Aromatase and more than 50 µM in [6]. The Activity result (in data set [1]; at Aromatase) was “Dose-dependent effect” throughout. Besides, the result (in the data set with Priestia megaterium; in data set [3]; in the data set on Aspergillus ruber; in the data set on Mycotypha microspora; in data set [5]; in [Chlorella] fusca) was inactive. For the same molecule, the outcome in the data set with Escherichia coli and in the data set with Microbotryum violaceum was inactive. Also, the Ratio in [2] is 100. Further, the inhibition in data set [4] was less than 50%. In addition, in [7], the result was Active.

Turning to `Cc1c(C)c2c(c(C)c1O)CCC(C)(C(=O)O)O2` (stereo not drawn), in data set [8], the outcome was Active.
